Measured values from ChEMBL document CHEMBL1123510, “Investigation of the structural requirements for the kappa-selective opioid receptor antagonist, 6 beta,6 beta'-[ethylenebis(oxyethyleneimino)]bis[17-(cyclopropylmethyl)- 4,5 alpha-epoxymorphinan-3,14-diol] (TENA)” (J Med Chem, 1986).

How the values were obtained:
Type in all cases: functional
[1] = species: Cavia porcellus; test: Inhibitory concentration of compound was measured in muscle of the guinea pig ileum; conditions: Muscle tissue
Procedure, shortened: (§1)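 Electrically stimulated longitudinal muscle of guinea pig ileum; agonist IC50 for inhibition of the twitch, with potency expressed relative to a control morphine IC50 run in the same preparation.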

[2] = Ratio of IC50 of ethylketazocine (EK) in the presence of compound to IC50 of ethylketazocine in the absence of compound
Procedure, shortened: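 Guinea pig ileum longitudinal muscle, electrically stimulated; the kappa agonist ethylketazocine (EK) was run with and without the test antagonist, given at 20 nM or 2 nM depending on the compound. The IC50 ratio is EK IC50 with antagonist over EK IC50 alone.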

[3] = species: Cavia porcellus; test: The agonist potency of compound was determined relative to control morphine IC50; procedure, shortened: as §1
[4] = species: Cavia porcellus; test: Inhibitory concentration of morphine was measured in muscle of the guinea pig ileum; conditions: Muscle tissue; procedure, shortened: as §1

Compound	IC50 [1] [µM]	IC50 ratio [2]	Relative potency [3]	IC50 [4] [µM]
N=C(N)NCCOCCOCCN[C@@H]1CC[C@@]2(O)C3Cc4ccc(O)c5c4C2(CCN3CC2CC2)[C@H]1O5.O=S(=O)(O)O (some centres not stated)	0.0114	1	9.1	0.104
Oc1ccc2c3c1O[C@H]1[C@H](NCCOCCOCCNCc4ccccc4)CC[C@@]4(O)C(C2)N(CC2CC2)CCC314 (some centres not stated)	0.206	3.1	5.2	0.107
NCCOCCOCCN[C@@H]1CC[C@@]2(O)C3Cc4ccc(O)c5c4C2(CCN3CC2CC2)[C@H]1O5 (some centres not stated)	0.0211	1.1	5.8	0.123
